According to ChEMBL document CHEMBL4376812 (J Med Chem, 2019):

Columns and labels:
[1] = Oral bioavailability in C57BL/6 mouse at 10 mg/kg; format: ADME, organism-based; conditions: in vivo
How it was run: (§1)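 Oral PK: single dose of 10 mg/kg as a solution in ethanol/TPGS/PEG 300 (5:5:90) given to mouse, dog and monkey. Cmax (μM), AUC (μM × h) and bioavailability F (%) were derived, with F taken against the iv arm.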

[2] = Metabolic stability in cynomolgus monkey liver microsomes assessed as half life; format: ADME, Macaca fascicularis, Microsome
How it was run: (§2)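 Liver microsomes from human, rat, mouse, dog, cynomolgus monkey and rabbit were incubated with compound. Stability is reported as half-life (T1/2, min). Values are means of at least three separate experiments.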

[3] = Metabolic stability in rabbit liver microsomes assessed as half life; format: ADME, Oryctolagus cuniculus, Microsome; how it was run: as §2
[4] = Time during which drug concentration exceed invitro IC50 for TYK2 in mouse whole blood assessed as decrease in IFNalpha-induced STAT1 phosphorylation in C57BL/6 mouse at 30 mg/kg, po via gavage bid for 9 days with first dose given prior to first IL23 challenge and twice a day thereafter; format: ADME, organism-based; conditions: in vivo, 216 h
How it was run: (§3)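 Drug levels were measured in the animals of the IL-23 acanthosis study, dosed orally twice daily. The duration was the time, in hours, that levels stayed at or above the in vitro mouse whole blood IC50 for IFNα-induced pSTAT1.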

[5] = Permeability coefficient, Kp across basolateral to apical side in human Caco2 cells; format: ADME, cell-based; conditions: Caco-2, read-out: permeability
How it was run: (§4)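 Caco-2 monolayer permeability measured in both directions, apical-to-basal and basal-to-apical, reported as Pc in nm/s. An efflux ratio was calculated from the two directions.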

[6] = MRT in dog at 2 mg/kg, iv; format: ADME, organism-based, Canis lupus familiaris; conditions: in vivo
How it was run: (§5)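 Dog and monkey iv PK: 2 mg/kg given by iv administration. Clearance (mL min⁻¹ kg⁻¹), Vss, T1/2 (h) and MRT (h) were derived.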

Cytochrome P450 2C19 = Cytochrome P450 2C19 (Homo sapiens, UniProt P33261); assay: Inhibition of CYP2C19 (unknown origin); format: ADME
Cytochrome P450 2C19, sequence (P33261 whole entry): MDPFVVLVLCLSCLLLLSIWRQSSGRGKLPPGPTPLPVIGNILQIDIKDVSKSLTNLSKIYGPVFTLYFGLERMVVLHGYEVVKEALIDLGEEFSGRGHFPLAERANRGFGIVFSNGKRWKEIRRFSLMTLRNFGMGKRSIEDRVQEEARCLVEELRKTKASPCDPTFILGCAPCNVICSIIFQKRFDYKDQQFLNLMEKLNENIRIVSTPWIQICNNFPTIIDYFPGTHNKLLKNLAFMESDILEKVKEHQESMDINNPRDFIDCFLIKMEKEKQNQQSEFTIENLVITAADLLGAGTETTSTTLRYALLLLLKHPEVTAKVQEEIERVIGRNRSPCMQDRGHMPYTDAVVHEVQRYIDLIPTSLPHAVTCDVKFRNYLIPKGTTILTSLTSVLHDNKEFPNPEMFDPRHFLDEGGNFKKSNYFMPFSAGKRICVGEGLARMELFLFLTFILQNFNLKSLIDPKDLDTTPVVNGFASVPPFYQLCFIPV
How it was run: (§6)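 Inhibition of CYP1A2, 2C9, 2C19, 2D6 and 3A4, read out as IC50. The highest concentration tested was 40 μM.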

[7] = Oral bioavailability in cynomolgus monkey at 10 mg/kg; format: ADME, organism-based, Macaca fascicularis; conditions: in vivo; how it was run: as §1
[8] = Permeability coefficient, Kp across apical to basolateral side in human Caco2 cells; format: ADME, cell-based; conditions: Caco-2, read-out: permeability; how it was run: as §4
[9] = Metabolic stability in mouse liver microsomes assessed as compound remaining incubated for 10 mins; format: ADME, Microsome; conditions: read-out: Stability
How it was run: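 Mouse liver microsomal stability, reported as percent of parent remaining after a 10 min incubation. Values are means of at least three experiments unless otherwise noted.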

[10] = Time during which drug concentration exceed invitro IC50 for TYK2 in mouse whole blood assessed as decrease in IFNalpha-induced STAT1 phosphorylation in C57BL/6 mouse at 15 mg/kg, po via gavage bid for 9 days with first dose given prior to first IL23 challenge and twice a day thereafter; format: ADME, organism-based; conditions: in vivo, 216 h; how it was run: as §3
[11] = Protein binding in cynomolgus monkey assessed as unbound fraction; format: ADME, Macaca fascicularis
[12] = Half life in dog at 2 mg/kg, iv; format: ADME, organism-based, Canis lupus familiaris; conditions: in vivo; how it was run: as §5
Mus musculus [13] = assay: Antiinflammatory activity in CD40-induced colitis model of SCID mouse assessed as inhibition of IL-2 driven body weight loss at 50 mg/kg, po administered twice daily relative to control; format: functional; conditions: in the assay text read “IL-12 driven” for “IL-2 driven”
How it was run: (§7)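 Colitis induced by anti-CD40 in SCID mice. Compound was given orally at 50 mg/kg twice daily. Read-outs were peak weight loss (IL-12 driven) and histological scores.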

[14] = AUC in C57BL/6 mouse at 10 mg/kg, po; format: ADME, organism-based; conditions: in vivo; how it was run: as §1
[15] = MRT in C57BL/6 mouse at 1 mg/kg, iv; format: ADME, organism-based; conditions: in vivo
How it was run: (§8)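 Mouse iv PK: 1 mg/kg given in 80% PEG 400/20% water. Clearance (mL min⁻¹ kg⁻¹) and MRT (h) were derived.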

[16] = Volume of distribution at steady state in C57BL/6 mouse at 1 mg/kg, iv; format: ADME, organism-based; conditions: in vivo, read-out: Vdss
How it was run: (§9)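 Single intravenous dose in 80% PEG 400/20% water. V_ss was taken from the iv plasma PK profile.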

[17] = Metabolic stability in rat liver microsomes assessed as half life; format: ADME, Microsome; how it was run: as §2
[18] = Clearance in dog at 2 mg/kg, iv; format: ADME, organism-based, Canis lupus familiaris; conditions: in vivo; how it was run: as §5
Mus musculus [19] = assay: Antiinflammatory activity in CD40-induced colitis model of SCID mouse assessed as inhibition of histological scores in intestine at 50 mg/kg, po administered twice daily relative to control; format: functional; how it was run: as §7
hERG (KCNH2) = hERG (KCNH2) (Homo sapiens, UniProt Q12809); assay: Inhibition of human ERG at 10 uM by patch-clamp assay relative to control
hERG (KCNH2), sequence (Q12809 whole entry): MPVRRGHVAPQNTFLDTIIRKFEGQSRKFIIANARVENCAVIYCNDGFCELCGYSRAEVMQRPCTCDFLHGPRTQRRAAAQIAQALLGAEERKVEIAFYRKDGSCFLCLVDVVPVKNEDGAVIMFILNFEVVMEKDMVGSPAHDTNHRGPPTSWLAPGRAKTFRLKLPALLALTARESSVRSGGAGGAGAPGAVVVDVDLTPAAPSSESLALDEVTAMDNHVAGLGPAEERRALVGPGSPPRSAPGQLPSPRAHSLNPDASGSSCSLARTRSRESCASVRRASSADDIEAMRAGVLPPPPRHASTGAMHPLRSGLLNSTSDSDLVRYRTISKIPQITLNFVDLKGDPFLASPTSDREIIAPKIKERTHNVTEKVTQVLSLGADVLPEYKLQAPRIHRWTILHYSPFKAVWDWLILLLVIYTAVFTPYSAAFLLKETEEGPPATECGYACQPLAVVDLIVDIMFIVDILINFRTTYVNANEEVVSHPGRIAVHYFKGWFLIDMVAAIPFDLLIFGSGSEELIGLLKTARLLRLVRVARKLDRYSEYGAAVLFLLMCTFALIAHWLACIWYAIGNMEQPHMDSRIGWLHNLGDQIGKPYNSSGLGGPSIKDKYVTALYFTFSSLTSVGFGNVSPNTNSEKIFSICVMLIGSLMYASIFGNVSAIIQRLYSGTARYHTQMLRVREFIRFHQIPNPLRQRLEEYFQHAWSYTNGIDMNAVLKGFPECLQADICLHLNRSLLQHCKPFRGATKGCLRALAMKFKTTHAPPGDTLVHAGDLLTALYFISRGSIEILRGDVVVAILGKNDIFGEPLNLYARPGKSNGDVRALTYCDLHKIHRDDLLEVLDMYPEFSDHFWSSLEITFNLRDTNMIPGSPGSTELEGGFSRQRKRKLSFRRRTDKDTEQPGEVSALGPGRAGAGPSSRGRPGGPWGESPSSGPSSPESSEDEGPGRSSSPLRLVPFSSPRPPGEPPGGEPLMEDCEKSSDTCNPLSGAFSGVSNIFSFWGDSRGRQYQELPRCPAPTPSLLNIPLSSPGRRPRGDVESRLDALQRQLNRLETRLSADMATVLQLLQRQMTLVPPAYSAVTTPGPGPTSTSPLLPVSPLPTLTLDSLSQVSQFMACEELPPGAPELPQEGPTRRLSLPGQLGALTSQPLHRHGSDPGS
How it was run: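 hERG potassium channel patch clamp assay, read as percent inhibition at 10 μM (n = 7).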

[20] = AUC in cynomolgus monkey at 10 mg/kg, po; format: ADME, organism-based, Macaca fascicularis; conditions: in vivo; how it was run: as §1
[21] = Metabolic stability in dog liver microsomes assessed as half life; format: ADME, Canis lupus familiaris, Microsome; how it was run: as §2
[22] = Volume of distribution at steady state in dog at 2 mg/kg, iv; format: ADME, organism-based, Canis lupus familiaris; conditions: in vivo, read-out: Vdss; how it was run: as §9
[23] = Clearance in cynomolgus monkey at 2 mg/kg, iv; format: ADME, organism-based, Macaca fascicularis; conditions: in vivo; how it was run: as §5
[24] = Protein binding in human assessed as unbound fraction; format: ADME
[25] = AUC in dog at 10 mg/kg, po; format: ADME, organism-based, Canis lupus familiaris; conditions: in vivo; how it was run: as §1
[26] = Cmax in C57BL/6 mouse at 10 mg/kg, po; format: ADME, organism-based; set-up: dose 10 mg/kg, route oral; conditions: in vivo; how it was run: as §1
[27] = Half life in C57BL/6 mouse at 1 mg/kg, iv; format: ADME, organism-based; conditions: in vivo
How it was run: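 Mouse iv PK: 1 mg/kg in 80% PEG 400/20% water. Terminal half-life reported in hours.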

Cytochrome P450 3A4 [28] = target: T1, Cytochrome P450 3A4 (Homo sapiens, UniProt P08684); assay: Induction of CYP3A4 (unknown origin) by PXR-transactivation assay; format: ADME
T1 sequence (P08684 whole entry): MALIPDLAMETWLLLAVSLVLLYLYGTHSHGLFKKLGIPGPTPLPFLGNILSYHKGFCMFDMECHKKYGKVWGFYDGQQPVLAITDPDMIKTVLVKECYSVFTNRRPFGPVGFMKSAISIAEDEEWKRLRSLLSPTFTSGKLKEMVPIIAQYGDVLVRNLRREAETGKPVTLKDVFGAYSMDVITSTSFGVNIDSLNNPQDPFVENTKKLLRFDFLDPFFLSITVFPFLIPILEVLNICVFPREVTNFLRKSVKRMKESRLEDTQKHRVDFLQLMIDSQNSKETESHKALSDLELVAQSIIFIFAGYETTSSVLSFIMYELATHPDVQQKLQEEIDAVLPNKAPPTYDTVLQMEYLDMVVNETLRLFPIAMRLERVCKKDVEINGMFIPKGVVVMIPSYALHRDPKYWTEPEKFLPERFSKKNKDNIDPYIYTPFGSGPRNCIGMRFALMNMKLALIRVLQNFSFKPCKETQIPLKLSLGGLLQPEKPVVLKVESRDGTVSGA
How it was run: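 CYP3A4 induction measured by PXR transactivation, read out as EC50. The highest concentration tested was 40 μM.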

[29] = Oral bioavailability in dog at 10 mg/kg; format: ADME, organism-based, Canis lupus familiaris; conditions: in vivo; how it was run: as §1
[30] = Metabolic stability in human liver microsomes assessed as half life; format: ADME, Microsome; how it was run: as §2
[31] = Volume of distribution at steady state in cynomolgus monkey at 2 mg/kg, iv; format: ADME, organism-based, Macaca fascicularis; conditions: in vivo, read-out: Vdss; how it was run: as §9
[32] = Clearance in C57BL/6 mouse at 1 mg/kg, iv; format: ADME, organism-based; conditions: in vivo; how it was run: as §8
Cytochrome P450 3A4 [33] = target: T1, Cytochrome P450 3A4; assay: Inhibition of CYP3A4 (unknown origin); format: ADME; how it was run: as §6
[34] = Time during which drug concentration exceed invitro IC50 for TYK2 in mouse whole blood assessed as decrease in IFNalpha-induced STAT1 phosphorylation in C57BL/6 mouse at 7.5 mg/kg, po via gavage bid for 9 days with first dose given prior to first IL23 challenge and twice a day thereafter; format: ADME, organism-based; conditions: in vivo, 216 h; how it was run: as §3

- bioavailability [1]: 122%
- half-life [2]: > 2 h
- half-life [3]: > 2 h
- T>IC50 [4]: 24 h
- Papp B→A [5]: 74 ×10⁻⁶ cm/s
- MRT [6]: 5.5 h
- IC50 (Cytochrome P450 2C19): > 40 µM
- bioavailability [7]: 87%
- Papp A→B [8]: 7 ×10⁻⁶ cm/s
- remaining at 10 min [9]: 89%
- T>IC50 [10]: 21 h
- fraction unbound [11]: 0.12
- half-life [12]: 4.6 h
- AUC [14]: 36.4 µM·h
- MRT [15]: 3.6 h
- Vd [16]: 2.9 L/kg
- half-life [17]: > 2 h
- clearance [18]: 6.8 mL/min/kg
- AUC [20]: 75.7 µM·h
- half-life [21]: > 2 h
- Vd [22]: 2.3 L/kg
- clearance [23]: 4.8 mL/min/kg
- fraction unbound [24]: 0.13
- AUC [25]: 73.6 µM·h
- Cmax [26]: 7.5 µM
- half-life [27]: 4.2 h
- EC50 (Cytochrome P450 3A4 [28]): > 40 µM
- bioavailability [29]: 128%
- half-life [30]: > 2 h
- Vd [31]: 2 L/kg
- clearance [32]: 13.2 mL/min/kg
- IC50 (Cytochrome P450 3A4 [33]): > 40 µM
- T>IC50 [34]: 19 h
Structure (SMILES): [2H]C([2H])([2H])NC(=O)c1nnc(NC(=O)C2CC2)cc1Nc1cccc(-c2ncn(C)n2)c1OC [DEUCRAVACITINIB]
- inhibition in vivo at 50 mg/kg (Mus musculus [13]): 99%
- inhibition in vivo at 50 mg/kg (Mus musculus [19]): 70%
- inhibition at 10 µM (hERG (KCNH2)): 26%
